This is an account of results in ChEMBL document CHEMBL4619805, “Structural Analysis of VDR Complex with ZK168281 Antagonist” (J Med Chem, 2020).

The target of assay [1] is T1, Vitamin D3 receptor A (Danio rerio) (UniProt Q9PTN2).
T1 sequence (whole entry): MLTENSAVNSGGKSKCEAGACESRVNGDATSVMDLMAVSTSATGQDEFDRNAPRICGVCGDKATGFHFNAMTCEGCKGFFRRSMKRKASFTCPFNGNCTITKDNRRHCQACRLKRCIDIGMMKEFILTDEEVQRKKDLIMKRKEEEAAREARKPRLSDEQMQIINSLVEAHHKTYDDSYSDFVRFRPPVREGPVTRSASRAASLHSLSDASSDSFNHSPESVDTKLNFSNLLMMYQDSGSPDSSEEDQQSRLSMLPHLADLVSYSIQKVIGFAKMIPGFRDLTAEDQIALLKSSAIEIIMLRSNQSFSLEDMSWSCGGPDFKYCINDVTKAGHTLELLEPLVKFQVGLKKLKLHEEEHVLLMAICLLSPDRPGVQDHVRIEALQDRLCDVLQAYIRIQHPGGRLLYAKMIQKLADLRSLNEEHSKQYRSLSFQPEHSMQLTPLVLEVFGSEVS
In words: Binding affinity to zebrafish VDR LBD assessed as stabilization of structural elements forming LBP at 10 fold excess compound concentration by HDX-MS analysis. Summed up:
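zVDR LBD (10 µM) incubated 30 min at room temperature with ten-fold ligand excess, ethanol as control. D₂O exchange for 60, 180, 600 or 1800 s in 50 mM Tris pH 8.0, 50 mM NaCl, 2% glycerol, 1 mM TCEP. Quench with 3 M urea/0.1% TFA, then pepsin column digestion and UPLC-MS. Back-exchange corrected using a fully deuterated sample. Triplicate reactions.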

Assay [2] addresses T1, Vitamin D3 receptor A (Danio rerio). Briefly: Binding affinity to H12 region (440 to 445 residues) of zebrafish VDR LBD assessed as stabilization of structural elements by measuring increase in protection at 10 fold excess compound concentration in presence of SRC1 NR2 coactivator peptide measured at 1 mins by HDX-MS analysis. The method, boiled down:
(§1)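 Deuterium exchange ran for 60, 180, 600 or 1800 s in D₂O buffer (50 mM Tris pH 8.0, 50 mM NaCl, 2% glycerol, 1 mM TCEP). Quench with urea/TFA, then online pepsin digestion and UPLC-MS. Uptake corrected for back exchange against a fully deuterated control. Triplicates.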

Assay [3] shares this target. In words: Binding affinity to H12 region of zebrafish VDR LBD assessed as stabilization of structural elements forming LBP at 10 fold excess compound concentration by HDX-MS analysis. Summed up:
(§2)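 zVDR LBD (residues 156–453, 10 µM) preincubated 30 min at room temperature with tenfold ligand excess (ethanol control). D2O exchange in 50 mM Tris pH 8.0, 50 mM NaCl, 2% glycerol, 1 mM TCEP for 60–1800 s. Quench with urea/TFA, online pepsin digest, UPLC-MS. Back-exchange corrected against fully deuterated sample; triplicates.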

Assay [4] shares this target. In words: Binding affinity to H10 region (416 to 426 residues) of zebrafish VDR LBD assessed as stabilization of structural elements at 10 fold excess compound concentration in presence of SRC1 NR2 coactivator peptide measured at 3 and 10 mins by HDX-MS analysis. The method, boiled down: as §1
For assay [5], the target named is T2, Vitamin D3 receptor (Homo sapiens) (UniProt P11473).
T2 sequence (whole entry): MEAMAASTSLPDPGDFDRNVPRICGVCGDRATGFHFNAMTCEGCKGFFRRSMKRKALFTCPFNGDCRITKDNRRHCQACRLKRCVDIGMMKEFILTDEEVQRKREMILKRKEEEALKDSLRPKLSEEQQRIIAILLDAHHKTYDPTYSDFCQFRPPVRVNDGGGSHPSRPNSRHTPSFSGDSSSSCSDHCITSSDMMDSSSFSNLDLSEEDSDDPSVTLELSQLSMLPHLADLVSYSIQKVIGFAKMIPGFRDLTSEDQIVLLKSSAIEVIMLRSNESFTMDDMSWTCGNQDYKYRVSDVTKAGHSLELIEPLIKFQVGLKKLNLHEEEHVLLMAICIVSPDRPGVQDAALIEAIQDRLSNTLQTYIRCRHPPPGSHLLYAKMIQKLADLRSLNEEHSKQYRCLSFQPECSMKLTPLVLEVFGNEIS
Briefly: Antagonist activity at human VDR expressed in HEK293 EBNA cells co-expressing CYP24A1 promoter region assessed as reduction in 1,25D3-induced receptor activation at 0.1 to 1000 nM incubated for 18 hrs by luciferase reporter gene assay relative to control. In kind it is cell-based. Details: scale not given: the % may be the effect or the level left. The method, boiled down:
(§3)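 HEK293 EBNA cells, in 5% charcoal-treated FCS for 48 h, co-transfected by jetPEI with full-length hVDR, firefly luciferase under the human CYP24A1 proximal promoter (-414 to -64), and Renilla. 6 h later, 10 nM 1,25D3 ± compound (0.1–1000 nM) added for 18 h. Lysate luciferase normalized to Renilla; triplicate, mean ± SD.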
On the technique in general: In a reporter assay the amount or activity of a reporter protein is the signal.

The target of assay [6] is T1, Vitamin D3 receptor A (Danio rerio). In words: Binding affinity to H12 region of zebrafish VDR LBD assessed as stabilization of structural elements at 10 fold excess compound concentration in presence of SRC1 NR2 coactivator peptide by HDX-MS analysis. Summed up:
(§4)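 Deuterium exchange at pH 8.0 for 60, 180, 600 or 1800 s. Quench, pepsin digestion, UPLC-MS. Per-residue deuteration corrected to a fully deuterated control; triplicates.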

Assay [7] shares this target. Briefly: Binding affinity to H1 region of zebrafish VDR LBD assessed as stabilization of structural elements forming LBP at 10 fold excess compound concentration by HDX-MS analysis. The method, boiled down:
as §2

Assay [8] shares this target. In words: Binding affinity to H2 region of zebrafish VDR LBD assessed as stabilization of structural elements forming LBP at 10 fold excess compound concentration by HDX-MS analysis. The method, boiled down: as §2
Assay [9] has the same target. In words: Binding affinity to H6 to H7 region (322 to 344 residues) of zebrafish VDR LBD assessed as stabilization of structural elements by measuring increase in protection at 10 fold excess compound concentration in presence of SRC1 NR2 coactivator peptide measured at 1 mins by HDX-MS analysis. Summed up: as §4
For assay [10] the target is unchanged. Briefly: Binding affinity to H10 to H11 region (416 to 437 residues) of zebrafish VDR LBD assessed as stabilization of structural elements by measuring increase in protection at 10 fold excess compound concentration in presence of SRC1 NR2 coactivator peptide measured at 1 mins by HDX-MS analysis. The method, boiled down:
as §4

The target is the same in assay [11]. In words: Binding affinity to H5 region (290 to 297 residues) of zebrafish VDR LBD assessed as destabilization of structural elements by measuring deprotection at 10 fold excess compound concentration in presence of SRC1 NR2 coactivator peptide measured at 1 mins by HDX-MS analysis relative to 1,25D3.
Assay [12] deals with T2, Vitamin D3 receptor (Homo sapiens). Briefly: Antagonist activity at human VDR expressed in HEK293 EBNA cells co-expressing CYP24A1 promoter region assessed as reduction in 1,25D3-induced receptor activation at 0.1 to 1000 nM incubated for 18 hrs by luciferase reporter gene assay. The class given is cell-based. Summed up: as §3
Assay [13] deals with T1, Vitamin D3 receptor A (Danio rerio). Briefly: Antagonist activity at full-length zebrafish VDR expressed in rat IEC18 cells co-expressing CYP24A1 promoter region assessed as reduction in 1,25D3-induced receptor activation at 1 to 1000 nM incubated for 24 hrs by luciferase reporter gene assay.
Assay [14] shares this target. In words: Binding affinity to H3 region (253 to 267 residues) of zebrafish VDR LBD assessed as stabilization of structural elements by measuring increase in protection at 10 fold excess compound concentration in presence of SRC1 NR2 coactivator peptide measured at 1 mins by HDX-MS analysis. The method, boiled down: as §4
Assay [15] shares this target. Briefly: Binding affinity to H3 and H7 region of zebrafish VDR LBD assessed as stabilization of structural elements by measuring increase in protection at 10 fold excess compound concentration in presence of SRC1 NR2 coactivator peptide measured at 1 mins by HDX-MS analysis. The method, boiled down: as §4

Calls of active or inactive are those of the source. The calls are words filed in the database; no cut-off is given here.

With `C=C1/C(=C\C=C2/CCC[C@]3(C)[C@@H]([C@H](C)CCCC(C)(C)O)CC[C@@H]23)C[C@@H](O)C[C@@H]1O`, the result in assay [1] and in [4] was Active. In addition, in assay [2], the Activity lay in the range of 30 to 40%. Moreover, the outcome in assay [3] was inactive.

On to `C=C1/C(=C\C=C2/CCC[C@]3(C)[C@@H]([C@H](C)/C=C/[C@@H](O)C4(/C=C/C(=O)OCC)CC4)CC[C@@H]23)C[C@@H](O)C[C@@H]1O`, for which the Activity in [5] is below 60%; in assay [11], above 30%; in [15], below 80%. The result in assay [6] and in [3] was inactive. The result in [7], in assay [8], in assay [9], in assay [10] and in [14] was Active. For the same compound, the inhibition result in assay [12] was “Dose-dependent effect”. Moreover, in assay [13], the inhibition entry was “Active”.
